{
  "source": "paper PMC2860672",
  "about": "(Biochemistry, 2010)",
  "key": {"[1]": {"biological_target": "EntE (dihydroxybenzoate-AMP ligase) (Escherichia coli, UniProt P10378)", "sequence (P10378 whole entry)": "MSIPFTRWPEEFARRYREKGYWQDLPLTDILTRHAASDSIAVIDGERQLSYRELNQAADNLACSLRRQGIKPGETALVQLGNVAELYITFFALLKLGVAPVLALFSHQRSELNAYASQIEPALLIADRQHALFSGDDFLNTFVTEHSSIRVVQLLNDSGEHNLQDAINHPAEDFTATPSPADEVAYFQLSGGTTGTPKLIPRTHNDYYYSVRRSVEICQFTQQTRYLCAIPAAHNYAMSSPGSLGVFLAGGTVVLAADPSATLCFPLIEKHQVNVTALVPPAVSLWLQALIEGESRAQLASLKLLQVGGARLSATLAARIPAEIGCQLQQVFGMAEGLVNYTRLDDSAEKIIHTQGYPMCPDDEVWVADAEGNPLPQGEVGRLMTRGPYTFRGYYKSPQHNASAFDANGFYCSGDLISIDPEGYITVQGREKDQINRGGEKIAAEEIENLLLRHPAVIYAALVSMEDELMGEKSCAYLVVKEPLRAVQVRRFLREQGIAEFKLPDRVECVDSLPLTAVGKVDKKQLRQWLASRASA", "conditions": "for Km / kcat: pH 7.8"}, "[2]": {"biological_target": "T1, EntE (Escherichia coli, UniProt P10378)", "T1 sequence (P10378 whole entry)": "as above", "conditions": "competitive ligand in displacement ITC; cited from earlier work"}, "[3]": {"tested_on": "Nc1ccc(C(=O)O)c(O)c1", "experiment": "purified protein, by the assay type", "conditions": "other: 25°C, pH 7.8, the other substrates fixed and saturating"}, "[4]": {"tested_on": "O=C(O)c1cccc(O)c1O", "experiment": "purified protein, by the assay type", "conditions": "other: 25°C, pH 7.8, the other substrates fixed and saturating"}, "[5]": {"tested_on": "O=C(O)c1cccc(O)c1", "experiment": "purified protein, by the assay type", "conditions": "other: 25°C, pH 7.8, the other substrates fixed and saturating"}, "[6]": {"biological_target": "T1, EntE", "experiment": "ITC of DHB binding to free EntE", "how_it_was_run": "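DHB binding was run by ITC at 25°C in 50 mM HEPES pH 7.8, 10 mM MgCl2. EntE was dialysed against this buffer and ligand was prepared in the dialysate. EntE concentration came from ε280 = 58 790 M⁻¹ cm⁻¹ and DHB by weight. 50 μM EntE in the cell; 1 mM DHB injected 5 μL every 230 s.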"}, "[7]": {"biological_target": "T1, EntE", "experiment": "Dead-end inhibition of EntE by AMPCPP, coupled assay", "assay_type": "biochemical", "conditions": "holo-EntB-ArCP 4 μM"}, "[8]": {"tested_on": "M. tuberculosis", "conditions": "cited from earlier work"}, "[9]": {"biological_target": "T1, EntE", "assay_type": "biochemical", "how_it_was_run": "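Stopped-flow coupled assay (myokinase/pyruvate kinase/LDH, NADH at 340 nm) in 100 mM HEPES pH 7.8, 10 mM MgCl2, 25°C. […] Bisubstrate adenylate analogues were varied. Equal volumes were mixed with 16 nM EntE and followed for 4 min. The first 20 s were discarded. Five traces were averaged per concentration and fitted to a slow-onset equation; kobs was plotted against inhibitor concentration.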"}, "[10]": {"biological_target": "T1, EntE", "experiment": "ITC of Sal-AMS and DHB-AMS with EntE", "assay_type": "binding"}, "[11]": {"conditions": "25°C, the other substrates fixed and saturating"}},
  "note": "Read-outs that look alike come from different tables or passages of the source.",
  "data": [
    {"compound": "Nc1ccc(C(=O)O)cc1", "note": "[4-aminobenzoic acid]", "values": [
      {"measurement": "substrate activity for the EntE reaction", "setting": "[1]; tested as substrate in the coupled assay", "value": "no activity was observed"}
    ]},
    {"compound": "O=C(O)c1ccccc1O", "note": "[salicylic acid]", "values": [
      {"measurement": "Km", "setting": "[1]; [11]", "value": "70 ± 4", "unit": "µM"},
      {"measurement": "kcat", "setting": "[1]", "value": "0.8 ± 0.1", "unit": "s⁻¹"},
      {"measurement": "KA^B", "setting": "[2]", "value": 4740, "unit": "M⁻¹"}
    ]},
    {"compound": "EntE (dihydroxybenzoate-AMP ligase) (Escherichia coli K-12)", "values": [
      {"measurement": "Km", "setting": "[3]", "value": "3100 ± 300", "unit": "µM"},
      {"measurement": "Km", "setting": "[4]", "value": "2.5 ± 0.3", "unit": "µM"},
      {"measurement": "kcat/Km", "setting": "[4]", "value": 880000, "unit": "M⁻¹ s⁻¹"},
      {"measurement": "Km", "setting": "[5]", "value": "70 ± 8", "unit": "µM"},
      {"measurement": "kcat", "setting": "[5]", "value": "0.3 ± 0.01", "unit": "s⁻¹"},
      {"measurement": "kcat/Km", "setting": "[5]", "value": 4600, "unit": "M⁻¹ s⁻¹"}
    ]},
    {"compound": "O=C(O)c1cccc(O)c1O", "note": "[DHB, 2,3-dihydroxybenzoic acid]", "values": [
      {"measurement": "Kd", "setting": "[6]", "value": 8700, "unit": "nM"},
      {"measurement": "n", "setting": "[6]; one-set of sites model", "value": "0.824 ± 0.00512"},
      {"measurement": "KA", "setting": "[6]; one-set of sites model, 25°C", "value": "115000 ± 2800", "unit": "M⁻¹"},
      {"measurement": "ΔH", "setting": "[6]; one-set of sites model, 25°C", "value": "-16.5 ± 0.14", "unit": "kcal/mol"},
      {"measurement": "ΔS", "setting": "[6]; one-set of sites model, 25°C", "value": "−32.2", "unit": "cal mol^−1 K ^−1"}
    ]},
    {"compound": "Nc1ncnc2c1ncn2C1OC(COP(=O)(O)CP(=O)(O)OP(=O)(O)O)C(O)C1O", "note": "(stereo not drawn) [AMPCPP, α, β-methyleneadenosine 5′-triphosphate]", "values": [
      {"measurement": "inhibition pattern versus ATP", "setting": "[7]; varied ATP, saturating DHB (80 μM)", "value": "competitive inhibition"},
      {"measurement": "inhibition pattern versus DHB", "setting": "[7]; varied DHB, saturating ATP (5 mM)", "value": "uncompetitive inhibition"}
    ]},
    {"compound": "CC(C)(CO)[C@@H](O)C(=O)NCCC(=O)NCCS", "note": "[D-pantetheine]", "values": [
      {"measurement": "Km", "setting": "[1]; [11]", "value": "34200 ± 2000", "unit": "µM"},
      {"measurement": "kcat", "setting": "[1]; [11]", "value": "0.9 ± 0.1", "unit": "s⁻¹"}
    ]},
    {"compound": "NNC(=O)c1ccncc1", "note": "[isoniazid]", "values": [
      {"measurement": "MIC99", "setting": "[8]", "value": 0.18, "unit": "µM"}
    ]},
    {"compound": "Nc1ncnc2c1ncn2[C@@H]1O[C@H](COS(=O)(=O)NC(=O)c2cccc(O)c2O)[C@@H](O)[C@H]1O", "note": "[DHB-AMS, 5′-O-[N-(2,3-dihydroxybenzoyl)sulfamoyl]adenosine]", "values": [
      {"measurement": "Ki", "setting": "[9]", "value": 3.8, "unit": "nM"},
      {"measurement": "type of inhibition", "setting": "[9]; time-courses of product formation", "value": "slow-onset tight-binding inhibitors"},
      {"measurement": "TΔS", "setting": "[10]; 293 K, calculated from eq 11", "value": -0.4, "unit": "kcal/mol"},
      {"measurement": "−ΔG", "setting": "[10]; 293 K, calculated from eq 11", "value": 15.0, "unit": "kcal/mol"},
      {"measurement": "fold lower KD than Sal-AMS", "setting": "[10]; ITC", "value": 10, "unit": "fold"},
      {"measurement": "Kd", "setting": "[10]; KA, displacement ITC with 200 mM salicylic acid, 293 K, pH 8.0", "value": 0.00627, "unit": "nM"},
      {"measurement": "Kd", "setting": "[10]; KD, displacement ITC with salicylic acid, KD = 1/KA, 20°C", "value": 0.0075, "unit": "nM"},
      {"measurement": "n (number of binding sites per monomer)", "setting": "[10]; displacement ITC", "value": "1.12 ± 0.03"},
      {"measurement": "−ΔH", "setting": "[10]; stoichiometric titration at high c, 293 K", "value": 15.4, "unit": "kcal/mol"}
    ]}
  ]
}
